Measurements taken from the RNAGym collection of RNA variant scans (doi:10.1038/nmeth.2970).

B1: NELF-E aptamer (parent)
chain: CCCAACGACUGCCGAGCGAGAUUACGCUUGAGCGCCCCACUGAGGAUGCCCACGGGCGAUUGGGGCACGG

Variants of: B1
Assay: HiTS-RAP
Details: with NELF-E (Drosophila)
Summary of the method: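 Aptamer DNA templates bearing a T7 promoter and a ter site were sequenced on an Illumina GAIIx flowcell. T7 RNA polymerase then transcribed them in situ, and GST-Tus halted transcription over 30 minutes at 37°C. After a 30-minute room-temperature equilibration with NELF-E-mOrange at 0.064 to 1000 nM in HEPES binding buffer, clusters were imaged, using only the first binding curve. Intensities normalised to sequencing intensity were averaged per sequence and fitted with weighted Hill fits to give Kd, retaining only fits whose variance stayed under 1,000,000.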

Row | Variant | Kd [nM]
1 | C13G U41A | 83.4
2 | A5U U23A | 5.58
3 | A4U C37A | 13
4 | A19G U22C | 4.25
5 | A19G A24U | 7.26
6 | C6G U61C | 74.8
7 | G7U A21G | 6.51
8 | C12G G63U | 13.7
9 | A24G U41G | 5.63
10 | C9G G44A | 17.8
11 | U10G U61G | 8.63
12 | A4G G32U | 5.95
13 | U29C | 4.9
14 | C12G C66U | 6.17
15 | A5U U29A | 5.62
16 | C13G U29A | 4.9
17 | U10G C53U | 3.77
18 | G18A | 4.61
19 | C9G U41A | 79.4
20 | A4G C17G | 5.57
21 | U28A U29A | 4.14

Row | Variant | Kd [nM]
22 | A24G C37U | 15.3
23 | U22G G62U | 10.4
24 | A5G C66U | 6.42
25 | U10G A21C | 4.39
26 | U10G A21G | 5.45
27 | G11U C17G | 5.84
28 | C25G | 5.2
29 | A5U C53U | 4.46
30 | U41G G45U | 5.07
31 | C6G G65U | 6.3
32 | G48U C49G | 5.14
33 | A5U A46G | 34.6
34 | C6A C12G | 6.54
35 | U10G A24G | 5.18
36 | C9G A19U | 7.14
37 | C27U | 4.14
38 | G14U C37U | 21.2
39 | A8G G44A | 39.3
40 | G16U C17G | 5.95
41 | A8U U23G | 6.17
42 | G64C | 7.73

Row | Variant | Kd [nM]
43 | G11A C17G | 6.96
44 | A4U A52G | 4.05
45 | C12G U22G | 5.79
46 | U41G U60C | 9.67
47 | A4U G56A | 10.8
48 | G18U U29G | 7.47
49 | G54C | 10.6
50 | A43G A59G | 69
51 | U22C U47A | 10.5
52 | G7U A52U | 19.3
53 | A5G C50U | 21.6
54 | G16C | 4.81
55 | A8U G34A | 6.21
56 | U10A U22G | 5.49
57 | A43G U60C | 20.1
58 | G16U U41G | 6.39
59 | A5U C66U | 4.52
60 | A4G G34A | 7.45
61 | U10C U22G | 5.75
62 | U22G C51A | 8.46
63 | A19U | 5.02

Row | Variant | Kd [nM]
64 | A8U U29C | 6.56
65 | G7C U10G | 6.28
66 | C13U A15U | 4.83
67 | A19G G26A | 4.12
68 | A4U G32A | 5.67
69 | U22G G44A | 17.5
70 | A8U G62A | 19.2
71 | U23G A52G | 4.37
72 | U23G A52U | 17.6
73 | G11U G55U | 7.1
74 | U29C U61A | 38
75 | U41G A52G | 4.52
76 | A4G C57G | 7.07
77 | G20U G65U | 7.46
78 | A4G C13A | 5.91
79 | C33U G54A | 6.14
80 | C49G | 9.21
81 | A5U G55A | 7.03
82 | A8U C17G | 6.07
83 | A24G G26U | 6.2
84 | C13A G20U | 7.23
